Test results from ChEMBL document CHEMBL3621152, “Highly Efficient Synthesis of 1,3-Dihydroxy-2-carboxycarbazole and Its Neuroprotective Effects” (ACS Med Chem Lett, 2015).
One block for each molecule: values may come before it. Calls of active or inactive are those of the source. The calls are words filed in the database; no cut-off is given here.

Experiments:
MC65 [1] = assay: Neuroprotective activity in human MC65 cells assessed as protection against tetracycline removal-induced toxicity UP TO 10 uM incubated for 72 hrs by MTT method; assay type: functional, cell-based; conditions: in the assay text read “UP TO 100 uM” for “UP TO 10 uM”
How it was run: (§1)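 Aβ toxicity in MC65 cells (C99 expression induced by tetracycline removal) with compound present at the indicated concentrations under -TC conditions for 72 h; viability read by MTT assay.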

MC65 [2] = assay: Neuroprotective activity in human MC65 cells assessed as protection against tetracycline removal-induced toxicity at 0.3 uM incubated for 72 hrs by MTT method; assay type: functional, cell-based; how it was run: as §1
MC65 [3] = assay: Neuroprotective activity in human MC65 cells assessed as protection against tetracycline removal-induced toxicity at 10 uM incubated for 72 hrs by MTT method; assay type: functional, cell-based; how it was run: as §1
[4] = molecular target: T1, Amyloid-beta precursor protein (Homo sapiens, UniProt P05067); assay: Inhibition of amyloid beta (1 to 42) (unknown origin) aggregation incubated for 48 hrs by Thioflavin-T Abeta aggregation assay
How it was run: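 Aβ42 (10 µM) incubated with compound at the indicated concentrations for 48 h; aggregation measured by thioflavin T assay; curcumin (10 µM) used as positive control.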

[5] = molecular target: T1, Amyloid-beta precursor protein; assay: Inhibition of amyloid beta oligomerization in human MC65 cells assessed as small AbetaOs formation at 0.3 uM incubated for 48 hrs under tetracycline removal condition by Western blot method; assay type: cell-based
How it was run: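 MC65 cells incubated with compound under -TC conditions for 48 h; culture lysates analyzed by Western blot with 6E10 antibody for Aβ oligomers.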

[6] = Antioxidant activity assessed as DPPH radical scavenging activity at 0.3 to 100 uM incubated for 30 mins at 37 degC; assay type: physicochemical; conditions: 0.5 h
How it was run: (§2)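 Test compound or trolox incubated with DPPH (50 µM) in MeOH at 37 °C for 30 min at the indicated concentrations; radical scavenging read as absorbance at 517 nm.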

MC65 [7] = assay: Effect on Abeta42 production in human MC65 cells at 0.1 to 1 uM incubated for 48 hrs under tetracycline removal condition by ELISA method; assay type: functional, cell-based
How it was run: (§3)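 MC65 human neuroblastoma cells, which conditionally express APP C-terminal fragment C99 under tetracycline suppression, treated under -TC conditions for 48 h; Aβ40 and Aβ42 measured in the collected medium by ELISA.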

MC65 [8] = assay: Effect on Abeta40 production in human MC65 cells at 0.1 to 1 uM incubated for 48 hrs under tetracycline removal condition by ELISA method; assay type: functional, cell-based; how it was run: as §3
[9] = Antioxidant activity assessed as DPPH radical scavenging activity at 0.3 to 10 uM incubated for 30 mins at 37 degC; assay type: physicochemical; conditions: 0.5 h; how it was run: as §2

T1 sequence (P05067 whole entry): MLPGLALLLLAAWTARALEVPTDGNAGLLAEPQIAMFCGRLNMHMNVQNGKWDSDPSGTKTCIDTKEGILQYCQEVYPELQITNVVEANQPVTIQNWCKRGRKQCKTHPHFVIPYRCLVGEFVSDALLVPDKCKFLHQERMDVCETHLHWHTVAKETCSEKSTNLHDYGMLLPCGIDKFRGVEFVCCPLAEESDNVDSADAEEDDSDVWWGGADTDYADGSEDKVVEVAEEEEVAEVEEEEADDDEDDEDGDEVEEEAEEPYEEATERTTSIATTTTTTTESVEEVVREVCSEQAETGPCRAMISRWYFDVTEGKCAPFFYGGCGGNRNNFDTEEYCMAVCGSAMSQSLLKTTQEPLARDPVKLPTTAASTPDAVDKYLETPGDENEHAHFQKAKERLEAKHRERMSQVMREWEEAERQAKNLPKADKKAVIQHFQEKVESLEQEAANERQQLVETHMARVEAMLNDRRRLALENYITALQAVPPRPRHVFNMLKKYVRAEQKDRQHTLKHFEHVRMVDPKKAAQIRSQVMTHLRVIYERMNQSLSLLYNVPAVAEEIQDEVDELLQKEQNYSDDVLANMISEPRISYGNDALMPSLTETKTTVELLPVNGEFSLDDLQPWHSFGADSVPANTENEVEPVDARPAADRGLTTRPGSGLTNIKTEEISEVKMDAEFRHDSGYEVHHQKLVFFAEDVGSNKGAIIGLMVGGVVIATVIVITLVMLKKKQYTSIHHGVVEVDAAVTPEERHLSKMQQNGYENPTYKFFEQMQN

Compound: O=C(O)c1c(O)cccc1O
Activity (MC65 [1]): inactive

IC50 [4]: 15 µM
inhibition [4]: Dose-dependent effect
inhibition [5]: Active
Activity [6]: Active
Compound: O=C(O)c1c(O)cc2c([nH]c3ccccc32)c1O
Activity (MC65 [2]): Active
Activity (MC65 [3]): Active
Activity (MC65 [7]): inactive
Activity (MC65 [8]): inactive

Activity [9]: Active
Compound: Cc1c(C)c2c(c(C)c1O)CCC(C)(C(=O)O)O2 (stereo not given) [TROLOX]
